Reference: ChEMBL document CHEMBL1629526, “4-[1-(Substituted aryl/alkyl carbonyl)-benzoimidazol-2-yl]-benzenesulfonic acids: synthesis, antimicrobial activity, QSAR studies, and antiviral evaluation” (Eur J Med Chem, 2010)
Values after ≈ are worked out from the molar mass of the structure shown.

Experiments:
HeLa = assay: Cytotoxicity against human HeLa cells assessed as cell viability by MTS assay; type: cell-based; conditions: hela
Procedure, shortened: (§1)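 Uninfected cultures were run in parallel with the antiviral assays. Viability was read by colorimetric formazan MTS assay.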

Sindbis virus = assay: Antiviral activity against Sindbis virus infected in african green monkey Vero cells assessed as inhibition of virus induced cytopathicity after 2 to 4 days by MTS assay; type: functional, organism-based
MDCK = assay: Cytotoxicity against MDCK cells assessed as cell viability by MTS assay; type: cell-based, Canis lupus familiaris; conditions: dog, mdck; procedure, shortened: as §1
Coxsackievirus B4 [1] = assay: Antiviral activity against coxsackievirus B4 infected in human HeLa cells assessed as inhibition of virus induced cytopathicity after 2 to 4 days by MTS assay; type: functional, organism-based; conditions: Enterovirus B
[2] = test system: Vesicular stomatitis virus; assay: Antiviral activity against Vesicular stomatitis virus infected in human HeLa cells assessed as inhibition of virus induced cytopathicity by visual scoring of CPE; type: functional, organism-based
Escherichia coli = assay: Antimicrobial activity against Escherichia coli after 24 hrs by tube dilution method; type: functional
Human alphaherpesvirus 1 [3] = assay: Antiviral activity against thymidine kinase deficient acyclovir-resistant Herpes simplex virus 1 KOS infected in HEL cells assessed as inhibition of virus induced cytopathicity after 2 to 4 days by MTS assay; type: functional, organism-based; conditions: Human alphaherpesvirus 1, KOS
Influenza A virus [4] = assay: Antiviral activity against Influenza A H1N1 virus subtype infected in MDCK cells assessed as inhibition of virus induced cytopathicity by visual scoring of CPE; type: functional, organism-based
Coxsackievirus B4 [5] = assay: Antiviral activity against coxsackievirus B4 infected in human HeLa cells assessed as inhibition of virus induced cytopathicity by visual scoring of CPE; type: functional, organism-based; conditions: Enterovirus B
Candida albicans = assay: Antimicrobial activity against Candida albicans after 48 hrs by tube dilution method; type: functional
Bacillus subtilis = assay: Antimicrobial activity against Bacillus subtilis after 24 hrs by tube dilution method; type: functional
Procedure, shortened: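 Serial dilutions in double-strength nutrient broth (I.P.) with ciprofloxacin as reference, tube dilution, incubated 37 °C for 24 h. MIC is the lowest concentration that inhibited growth.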

[6] = Cytotoxicity against human HEL cells assessed as altered cell morphology; type: cell-based
Procedure, shortened: (§2)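 Uninfected cell cultures run alongside the antiviral assays, exposed to serial compound dilutions and incubated at 37 °C for 2–4 days. Toxicity was scored microscopically and reported as the minimum cytotoxic concentration (MCC), the lowest concentration causing a detectable change in normal cell morphology.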

[7] = test system: Vesicular stomatitis virus; assay: Antiviral activity against Vesicular stomatitis virus infected in HEL cells assessed as inhibition of virus induced cytopathicity after 2 to 4 days by MTS assay; type: functional, organism-based
Human respirovirus 3 = assay: Antiviral activity against parainfluenza-3 virus infected in african green monkey Vero cells assessed as inhibition of virus induced cytopathicity after 2 to 4 days by MTS assay; type: functional, organism-based; conditions: Human respirovirus 3, Vero
[8] = Cytotoxicity against cat CRFK cells assessed as cell viability by MTS assay; type: cell-based, Felis catus; conditions: crfk; procedure, shortened: as §1
[9] = test system: Mammalian orthoreovirus 1; assay: Antiviral activity against Reovirus 1 virus infected in african green monkey Vero cells assessed as inhibition of virus induced cytopathicity after 2 to 4 days by MTS assay; type: functional, organism-based; conditions: Mammalian orthoreovirus 1, Vero
[10] = test system: Respiratory syncytial virus; assay: Antiviral activity against Respiratory syncytial virus infected in human HeLa cells assessed as inhibition of virus induced cytopathicity after 2 to 4 days by MTS assay; type: functional, organism-based
[11] = Cytotoxicity against african green monkey Vero cells assessed as altered cell morphology; type: cell-based; conditions: chlorocebus sabaeus; procedure, shortened: as §2
Aspergillus niger = assay: Antimicrobial activity against Aspergillus niger after 7 days by tube dilution method; type: functional; conditions: 168 h
Influenza B virus [12] = assay: Antiviral activity against Influenza B virus infected in MDCK cells assessed as inhibition of virus induced cytopathicity after 2 to 4 days by MTS assay; type: functional, organism-based
[13] = Cytotoxicity against human HeLa cells assessed as altered cell morphology; type: cell-based; procedure, shortened: as §2
Staphylococcus aureus = assay: Antimicrobial activity against Staphylococcus aureus after 24 hrs by tube dilution method; type: functional
Punta Toro virus = assay: Antiviral activity against Punta Toro virus infected in african green monkey Vero cells assessed as inhibition of virus induced cytopathicity after 2 to 4 days by MTS assay; type: functional, organism-based
Human alphaherpesvirus 2 = assay: Antiviral activity against Herpes simplex virus 2 G infected in HEL cells assessed as inhibition of virus induced cytopathicity after 2 to 4 days by MTS assay; type: functional, organism-based; conditions: Human alphaherpesvirus 2, strain G
[14] = test system: Respiratory syncytial virus; assay: Antiviral activity against Respiratory syncytial virus infected in human HeLa cells assessed as inhibition of virus induced cytopathicity by visual scoring of CPE; type: functional, organism-based
Feline coronavirus = assay: Antiviral activity against Feline coronavirus infected in cat CRFK cells assessed as inhibition of virus induced cytopathicity after 2 to 4 days by MTS assay; type: functional, organism-based; conditions: Alphacoronavirus 1, CRFK
Vaccinia virus = assay: Antiviral activity against Vaccinia virus infected in HEL cells assessed as inhibition of virus induced cytopathicity after 2 to 4 days by MTS assay; type: functional, organism-based; conditions: Orthopoxvirus vaccinia
Influenza A virus [15] = assay: Antiviral activity against Influenza A H3N2 virus subtype infected in MDCK cells assessed as inhibition of virus induced cytopathicity after 2 to 4 days by MTS assay; type: functional, organism-based
Human alphaherpesvirus 1 [16] = assay: Antiviral activity against Herpes simplex virus 1 KOS infected in HEL cells assessed as inhibition of virus induced cytopathicity after 2 to 4 days by MTS assay; type: functional, organism-based; conditions: Human alphaherpesvirus 1, KOS
Influenza A virus [17] = assay: Antiviral activity against Influenza A H3N2 virus subtype infected in MDCK cells assessed as inhibition of virus induced cytopathicity by visual scoring of CPE; type: functional, organism-based
Felid alphaherpesvirus 1 = assay: Antiviral activity against Feline herpesvirus 1 infected in cat CRFK cells assessed as inhibition of virus induced cytopathicity after 2 to 4 days by MTS assay; type: functional, organism-based; conditions: Felid alphaherpesvirus 1, CRFK
[18] = Cytotoxicity against MDCK cells assessed as altered cell morphology; type: cell-based, Canis lupus familiaris; conditions: dog; procedure, shortened: as §2
Coxsackievirus B4 [19] = assay: Antiviral activity against Coxsackie virus B4 infected in african green monkey Vero cells assessed as inhibition of virus induced cytopathicity after 2 to 4 days by MTS assay; type: functional, organism-based; conditions: Enterovirus B
Influenza A virus [20] = assay: Antiviral activity against Influenza A H1N1 virus subtype infected in MDCK cells assessed as inhibition of virus induced cytopathicity after 2 to 4 days by MTS assay; type: functional, organism-based
Influenza B virus [21] = assay: Antiviral activity against Influenza B virus infected in MDCK cells assessed as inhibition of virus induced cytopathicity by visual scoring of CPE; type: functional, organism-based
[22] = test system: Vesicular stomatitis virus; assay: Antiviral activity against Vesicular stomatitis virus infected in human HeLa cells assessed as inhibition of virus induced cytopathicity after 2 to 4 days by MTS assay; type: functional, organism-based

Row | Compound | CC50 (HeLa) [µg/mL] | EC50 (Sindbis virus) [µg/mL] | CC50 (MDCK) [µg/mL] | EC50 (Coxsackievirus B4 [1]) [µg/mL] | EC50 [2] [µg/mL] | MBC (Escherichia coli) [µg/mL] | EC50 (Human alphaherpesvirus 1 [3]) [µg/mL] | EC50 (Influenza A virus [4]) [µg/mL] | EC50 (Coxsackievirus B4 [5]) [µg/mL] | MFC (Candida albicans) [µg/mL] | MBC (Bacillus subtilis) [µg/mL] | MCC [6] [µg/mL] | EC50 [7] [µg/mL] | EC50 (Human respirovirus 3) [µg/mL] | CC50 [8] [µg/mL] | EC50 [9] [µg/mL] | EC50 [10] [µg/mL] | MCC [11] [µg/mL] | MFC (Aspergillus niger) [µg/mL] | EC50 (Influenza B virus [12]) [µg/mL] | other results
1 | O=C(c1cccc(O)c1)n1c(-c2ccc(S(=O)(=O)O)cc2)nc2ccccc21 | > 100 | > 100 | > 100 | > 100 | > 100 | 3.12 (≈ 7.91 µM) | > 100 | > 20 | > 100 | 50 (≈ 127 µM) | > 50 | > 100 | > 100 | > 100 | > 100 | > 100 | > 100 | > 100 | > 50 | > 20 | MCC [13]: > 100 µg/mL; MBC (Staphylococcus aureus): 12.5 µg/mL (≈ 31.7 µM); EC50 (Punta Toro virus): > 100 µg/mL; EC50 (Human alphaherpesvirus 2): > 100 µg/mL; EC50 [14]: > 100 µg/mL; EC50 (Feline coronavirus): > 100 µg/mL; EC50 (Vaccinia virus): > 100 µg/mL; EC50 (Influenza A virus [15]): > 20 µg/mL; EC50 (Human alphaherpesvirus 1 [16]): > 100 µg/mL; EC50 (Influenza A virus [17]): > 20 µg/mL; EC50 (Felid alphaherpesvirus 1): > 100 µg/mL; MCC [18]: 100 µg/mL; EC50 (Coxsackievirus B4 [19]): > 100 µg/mL; EC50 (Influenza A virus [20]): > 20 µg/mL; EC50 (Influenza B virus [21]): > 20 µg/mL; EC50 [22]: > 100 µg/mL
2 | Nc1ccccc1C(=O)n1c(-c2ccc(S(=O)(=O)O)cc2)nc2ccccc21 | > 100 | > 4 | 4.1 (≈ 10.4 µM) | > 20 | > 20 | 1.56 (≈ 3.97 µM) | > 100 | > 4 | > 20 | 50 (≈ 127 µM) | > 50 | > 100 | > 100 | > 4 | 11 (≈ 28 µM) | > 4 | > 20 | 20 | > 50 | > 4 | MCC [13]: ≥ 20 µg/mL; MBC (Staphylococcus aureus): 50 µg/mL (≈ 127 µM); EC50 (Punta Toro virus): > 4 µg/mL; EC50 (Human alphaherpesvirus 2): > 100 µg/mL; EC50 [14]: > 20 µg/mL; EC50 (Feline coronavirus): > 4 µg/mL; EC50 (Vaccinia virus): > 100 µg/mL; EC50 (Influenza A virus [15]): > 4 µg/mL; EC50 (Human alphaherpesvirus 1 [16]): > 100 µg/mL; EC50 (Influenza A virus [17]): > 4 µg/mL; EC50 (Felid alphaherpesvirus 1): > 4 µg/mL; MCC [18]: ≥ 4 µg/mL; EC50 (Coxsackievirus B4 [19]): > 4 µg/mL; EC50 (Influenza A virus [20]): > 4 µg/mL; EC50 (Influenza B virus [21]): > 4 µg/mL; EC50 [22]: > 20 µg/mL
